The values that follow come from ChEMBL document CHEMBL1131090, “Discovery of N-[2-[5-[Amino(imino)methyl]-2-hydroxyphenoxy]-3, 5-difluoro-6-[3-(4, 5-dihydro-1-methyl-1H-imidazol-2-yl)phenoxy]pyridin-4-yl]-N-methylgl y cine (ZK-807834): a potent, selective, and orally active inhibitor of the blood coagulation enzyme factor Xa” (J Med Chem, 1998).

As a reminder, the pKi is −log10 of the Ki, conventionally taken in molar units. A low value points to a large Ki.

The structures appear in SMILES notation. pKi: −log10 of the molar value.

Data set [1] can be described thus: plasma concentration was measured against the Nonhuman primates (baboon) using FXa inhibition assay after 1 hr; uM. It counts as ADME, organism-based, Papio. In outline: (§1)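 Baboons received a 10 mg/kg oral dose in 1.5% carboxymethylcellulose plus 1% Tween 80 via nasogastric tube (2–4 animals per compound). Plasma inhibitor concentration was determined at the stated times by FXa inhibition assay.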

Data set [2] can be described thus: plasma concentration was measured against the Nonhuman primates (baboon) using FXa inhibition assay after 2 hr; uM. It counts as ADME, organism-based, Papio. In outline: as §1
The nature of data set [3]: plasma concentration was measured against the Nonhuman primates (baboon) using FXa inhibition assay after 3 hr; uM. It counts as ADME, organism-based, Papio. The gist of the method: as §1
The nature of data set [4]: plasma concentration was measured against the Nonhuman primates (baboon) using FXa inhibition assay after 4 hr; uM. It counts as ADME, organism-based, Papio. The gist of the method:
as §1

Data set [5] can be described thus: plasma concentration was measured against the Nonhuman primates (baboon) using FXa inhibition assay after 6 h; uM. It counts as ADME, organism-based, Papio. The gist of the method:
as §1

Data set [6] is described as follows: Inhibitor plasma concentration was measured in dogs on 10 mg/kg oral dosing after 1 hr administration; uM. It counts as ADME, organism-based, Canis lupus familiaris. The conditions noted are these: dog. More on the design: dose 10 mg/kg, route oral. The gist of the method: (§2)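 Conscious beagles (10–16 kg) were given 10 mg/kg by oral gavage as homogeneous solutions in aqueous acid (n = 3). Plasma inhibitor concentrations were measured at the stated times by an ex vivo FXa inhibition activity assay. For ester/acid pairs, the value is the total ester plus acid concentration.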

A short description of data set [7]: Inhibitor plasma concentration was measured in dogs on 10 mg/kg oral dosing after 2 hr administration; uM. The settings on record: dog. Further details: dose 10 mg/kg, route oral. It counts as ADME, organism-based, Canis lupus familiaris. The gist of the method: as §2
Data set [8] deals with Coagulation factor X (Homo sapiens, UniProt P00742). Description: Inhibitory potency was measured against human coagulation factor X.
Chain of Coagulation factor X (P00742 41-179 limits assumed): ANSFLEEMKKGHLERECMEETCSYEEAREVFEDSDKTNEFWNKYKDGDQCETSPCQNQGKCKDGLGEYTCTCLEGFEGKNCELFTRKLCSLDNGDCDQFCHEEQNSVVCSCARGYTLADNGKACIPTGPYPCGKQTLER
Chain of Coagulation factor X (P00742 235-488 limits assumed): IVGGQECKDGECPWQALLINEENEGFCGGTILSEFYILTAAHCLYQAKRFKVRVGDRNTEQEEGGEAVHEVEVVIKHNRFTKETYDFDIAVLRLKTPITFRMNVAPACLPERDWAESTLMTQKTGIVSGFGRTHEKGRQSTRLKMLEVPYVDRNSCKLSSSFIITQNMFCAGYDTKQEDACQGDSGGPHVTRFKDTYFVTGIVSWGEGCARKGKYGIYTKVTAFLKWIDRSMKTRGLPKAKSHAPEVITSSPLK
Data set [9] can be described thus: Prothrombin time concentration to give a 2-fold extension activity against pooled lyophilized human plasma. It counts as functional. The gist of the method: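 Prothrombin time was measured in pooled lyophilized human plasma with Thromboplastin IS on an automated coagulation analyzer. The value is the inhibitor concentration that doubles PT.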
Data set [10] deals with Prothrombin (Homo sapiens, UniProt P00734). Kind of data set: Inhibitory potency was measured against human thrombin. In outline:
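Purified human thrombin (16 nM final) was assayed chromogenically with S-2302 (300 μM final) in 50 mM Tris-HCl pH 7.5, 150 mM NaCl, 2.5 mM CaCl2, 0.1% PEG 6000 at room temperature. Varying inhibitor concentrations were tested at a substrate level equal to Km, assuming a competitive mechanism, to derive Ki.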

In data set [11] the target is T1, Serine protease 1 (Bos taurus, UniProt P00760).
T1 sequence (P00760 whole entry): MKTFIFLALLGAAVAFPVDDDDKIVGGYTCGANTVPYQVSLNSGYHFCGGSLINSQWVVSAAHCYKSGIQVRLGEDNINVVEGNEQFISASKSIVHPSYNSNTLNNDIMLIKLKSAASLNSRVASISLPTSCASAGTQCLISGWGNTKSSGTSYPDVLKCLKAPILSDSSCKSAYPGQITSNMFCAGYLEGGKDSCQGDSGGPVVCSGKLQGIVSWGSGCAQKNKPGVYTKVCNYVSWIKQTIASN
Kind of data set: Inhibitory potency was measured against bovine trypsin.

Data set [12] is described as follows: Inhibitor plasma concentration was measured in dogs on 10 mg/kg oral dosing after 4 hr administration; uM. It counts as ADME, organism-based, Canis lupus familiaris. More on the design: dose 10 mg/kg, route oral. The conditions noted are these: dog. The gist of the method:
as §2

Data set [13] is described as follows: plasma concentration was measured against the Nonhuman primates (cynomolgus monkey) using HPLC after 1 hr; uM.
Data set [14] can be described thus: plasma concentration was measured against the Nonhuman primates (cynomolgus monkey) using HPLC after 2 hr; uM.
A short description of data set [15]: plasma concentration was measured against the Nonhuman primates (cynomolgus monkey) using HPLC after 3 hr; uM.
The nature of data set [16]: plasma concentration was measured against the Nonhuman primates (cynomolgus monkey) using HPLC after 4 hr; uM.

`CCOC(=O)[C@@H]1C[C@@H](Oc2c(F)c(Oc3cccc(C4=NCCN4C)c3)nc(Oc3cc(C(=N)N)ccc3O)c2F)CN1`: the concentration at 1 h was determined as 200 nM in data set [1] and 3500 nM in data set [6]. The concentration at 2 h in [2] was 300 nM; in [7] it was 3400 nM. The concentration at 3 h in data set [3] was 600 nM. Moreover, the concentration at 4 h in data set [4] stood at 500 nM; in data set [12], 2600 nM. The concentration at 6 h in data set [5] came out at 300 nM. For the same compound, the pKi in data set [8] was 9.37; in data set [10], 6.85; in data set [11], 6.48. The compound further yielded a PT extension in data set [9] of 300 nM.

As to `CN1CCN=C1c1cccc(Oc2nc(Oc3cc(C(=N)N)ccc3O)c(F)c(OC3CCN(CC(=O)O)CC3)c2F)c1`, the figures for the concentration at 1 h in [1], in data set [6] and in [13] were 100 nM, 5500 nM and 100 nM, respectively. Further, the concentration at 3 h in [3] is 100 nM. Besides, the concentration at 4 h in [4] stood at 200 nM; in [12], 1200 nM. The concentration at 6 h in data set [5] was 700 nM. In [7], this compound showed a concentration at 2 h of 3800 nM. Moreover, the pKi in data set [8] is 9.62; in data set [10], 6.90; in [11], 6.48. Further, the PT extension in [9] is recorded as 220 nM.

`CN1CCN=C1c1cccc(Oc2nc(Oc3cc(C(=N)N)ccc3O)c(F)c(N(C)CC(=O)O)c2F)c1` [FIDEXABAN]: the concentration at 1 h in data set [1] was found to be 300 nM; in data set [6], 3000 nM; in [13], 200 nM. The concentration at 2 h in data set [2] amounted to 600 nM; in data set [7] it was 2100 nM; in data set [14], 500 nM. Further, the concentration at 3 h turned out to be 900 nM in data set [3] and 700 nM in data set [15]. The concentration at 4 h in data set [4] was 1100 nM; in [12], 700 nM; in data set [16], 1200 nM. In [5], the concentration at 6 h worked out at 1000 nM. In [9], this compound gave a PT extension of 230 nM. The pKi in [10] was 5.70; in [11] it was 6.55.
